Bioassay records: PubChem, several laboratories
Sampled rows, rich in hits. Any-hit rate of the full collection: about 1.5%.
Runt-CBFb FRET = Runt domain-CBFb interaction inhibition. hit rate 0.46% among 220,000. inhibition, % at 20 µM. Cerulean-Runt/Venus-CBFb FRET ratio 530/480, 1 h;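 active = inhibition over about 50% at 20 µM in the single-dose screen, limit read from the data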;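 also: 0% = DMSO wells and 100% = excess unlabeled CBFb competitor control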
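test system = Cerulean-Runt domain fusion protein, energy donor | probe or stimulus = Venus-CBFb binding partner, 100 nM | incubation = two 1 h room-temperature incubations shielded from light | detection = fluorescence energy transfer, 422 nm excitation, 530/480 nm emission | measure = loss of energy transfer signal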
RanGTP-Impb inh = disruptors of Ran-importin-beta complex formation – biochemical, FRET, CFP-Ran, YFP-importin-beta, homogeneous, primary screen. cell-free CFP-Ran/YFP-importin-beta FRET ratio. inhibition, % (concentration not given with the values). hit rate 1.1% among 300,000. AID 2216;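 active = more than half of the replicate wells show a fall in the fluorescence ratio signal beyond about 16%, limit read from the data, passing the limit was not always enough; inconclusive = exactly half of the replicate wells pass the set limit; inactive = fewer than half of replicates pass the limit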;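 also: 0% = DMSO wells and 100% = Ran loaded with GDP instead of GTP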
CaV13 FRET inh = Disruptors of the CACNA1D IQ motif to Ca2+-dependent inactivation inhibitor domain association, primary screening, Förster resonance energy transfer in intact living …; inhibition, % at 12.3 µM; AID 743397; hit rate 0.098% among 340,000; HEK cells, CFP/YFP FRET ICDI-IQ, plate reader, 10 min; percent FRET-ratio fall versus neutral wells;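 active = mean replicate inhibition of at least 30% and at least 1% of replicates passing that level; inconclusive = only one of the two criteria is met; inactive = neither criterion is met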;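 also: 0% = median of the neutral control wells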
Runt-SMMHC FRET = Runt domain-CBFb-SMMHC interaction inhibition; Q01196+Q13951; hit rate 0.74% among 220,000; inhibition, % at 20 µM; AID 1434; Cerulean-Runt/Venus-CBFb-SMMHC FRET ratio 530/480, 1 h;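 active = mean inhibition across duplicate retests at 20 µM reaching about 50%, limit read from the data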;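 also: 0% = DMSO wells and 100% = wells with excess untagged CBFb-SMMHC; inhibitors lower the FRET ratio by blocking Runt binding to CBFb-SMMHC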
Hck Nef HTS = human Hck-Nef kinase inhibition. Recombinant Hck-YEEI plus Nef, Z-Lyte FRET kinase assay. hit rate 0.68% among 220,000. AID 463187. P08631. inhibition, % at 20 µM;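 active = Hck-Nef kinase inhibition above about 50%, limit read from the data; inactive = inhibition below that limit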;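 also: 0% = DMSO with Hck plus Nef and 100% = Hck alone without Nef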
Target sequence (P08631 whole entry, looked up): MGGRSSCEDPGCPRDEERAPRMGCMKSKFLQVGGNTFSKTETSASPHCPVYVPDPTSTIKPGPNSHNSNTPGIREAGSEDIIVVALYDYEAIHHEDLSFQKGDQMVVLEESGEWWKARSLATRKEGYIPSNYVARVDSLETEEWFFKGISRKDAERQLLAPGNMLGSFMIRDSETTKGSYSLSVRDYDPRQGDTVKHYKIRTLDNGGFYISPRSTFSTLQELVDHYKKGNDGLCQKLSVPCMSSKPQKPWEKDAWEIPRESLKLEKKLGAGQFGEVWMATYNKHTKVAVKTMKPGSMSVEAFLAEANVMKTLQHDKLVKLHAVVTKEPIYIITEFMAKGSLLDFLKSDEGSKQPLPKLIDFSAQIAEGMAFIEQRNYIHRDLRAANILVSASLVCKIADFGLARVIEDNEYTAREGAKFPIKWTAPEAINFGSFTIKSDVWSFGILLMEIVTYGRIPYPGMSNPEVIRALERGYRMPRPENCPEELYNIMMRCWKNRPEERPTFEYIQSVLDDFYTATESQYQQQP
Runt-CBFb TRFRET = disrupts human RUNX1 Runt domain binding to CBFb; shares compounds with Runt-CBFb FRET; AID 1502; inhibition, % at 20 µM; hit rate 20% among 480; TR-FRET RUNX1 Runt domain-CBFb binding; in the data active = inhibition above about 40%
Active calls of the source: *; ? = inconclusive; . = no result shown.

SMILES	Runt-CBFb FRET	RanGTP-Impb inh	CaV13 FRET inh	Runt-SMMHC FRET	Hck Nef HTS	Runt-CBFb TRFRET
CCN(CC)c1ccc(/C=N/N2C(C)CCCC2C)c(O)c1 (centres undefined)	.	-2	-6	.	.	.
COc1cccc(C(c2c(N)[nH]c(=S)[nH]c2=O)c2c(N)[nH]c(=S)[nH]c2=O)c1	51*	1	-20	19	-22	56*
COCCOC(=O)c1c(N)n(CCCN2CCOCC2)c2nc3ccccc3nc12	51*	11	-3	97*	31	-4
COc1ccc(C(CCN2CCN(c3ccccc3)CC2)c2c(OC)cc(OC)c3c(-c4ccccc4)cc(=O)oc23)cc1 (centres undefined)	55*	4	-10	-3	10	-2
CCOC(=O)[C@]12CCCC=C1N(Cc1ccc(Cl)cc1Cl)C(=O)[C@H](CC(=O)N1CCOCC1)C2	.	.	-6	.	.	.
COc1ccccc1N1CCN(C(=O)c2ccc3nc(-c4ccco4)c(-c4ccco4)nc3c2)CC1	9	33*	-6	-43	4	.
CCC(=O)N1N=C(c2cccs2)CC1c1ccc(OC)cc1 (centres undefined)	.	0	-1	.	.	.
O=C(C1CCCCC1)N1CCc2ccccc21	1	-1	8	0	22	.
N#C/C(=C\c1ccco1)C(=O)Nc1cccc2ncccc12	61*	9	41*	29	10	-7
CCn1nc(NC(=O)CC(C)C)c2cc3ccc(C)cc3nc21	.	10	-4	.	.	.
O=C(CSc1nc(Nc2ccccc2)nc(N2CCOCC2)n1)NC1CCCCC1	.	6	-2	.	.	.
Cc1cc(C)c2[nH]c(=O)c(CN(CC3CCCO3)C(=S)Nc3ccccc3)cc2c1 (centres undefined)	19	-2	-9	5	2	.
O=C(Nc1ccc2c(c1)oc1ccccc12)c1ccc2c(c1)OCO2	1	8	-4	0	3	.
c1cc2c(cc1-c1csc(NNC3=NCCCCC3)n1)OCCO2	60*	-2	-6	71*	35	35
O=C1C2C3C=CC(CO)(O3)C2C(=O)N1c1ccccc1-c1ccccc1 (centres undefined)	61*	.	.	68*	5	70*
O=Cc1ccc(N2N=C(c3ccccc3)CC2c2ccccc2)cc1 (centres undefined)	.	8	-53	.	.	.
CCCN(Cc1ccc(C)cc1)C(=O)c1ccc(CNS(=O)(=O)c2ccc(C(C)=O)cc2)cc1	.	.	-2	.	.	.
CSc1nc(-c2ccc(Cl)cc2)c(C#N)c(=O)n1C	4	0	-3	0	18	.
COC(=O)c1ccc(Cn2cc(Cl)cn2)o1	-2	2	-5	1	3	.
COCCCNC(=S)NCCCNc1nc2cc3c(cc2cc1C#N)OCO3	78*	53*	-2	140*	33	27
Cc1ccc(N2C(=O)N(CC(=O)Nc3c(C)cc(C)cc3Cl)C(=O)C2C)cc1 (centres undefined)	.	1	-5	.	.	.
Cc1cc(C)nc(Sc2nc(Cl)nc(N(c3ccccc3)c3ccccc3)n2)n1	59*	0	.	53	0	18
O=C(Nc1ccc(Cl)cc1)c1cc2nc(-c3ccco3)cc(C(F)(F)F)n2n1	-5	4	.	-23	2	.
Nc1ncnc(Sc2ncccn2)c1[N+](=O)[O-]	62*	0	1	10	15	1
CCCCCCCCNCCS(=O)(=O)NCCCCCCCC	.	.	-10	.	.	.
SMILES	Runt-CBFb FRET	RanGTP-Impb inh	CaV13 FRET inh	Runt-SMMHC FRET	Hck Nef HTS	Runt-CBFb TRFRET
COc1ccc([N+](=O)[O-])cc1NC(=O)CSc1nc(C)cc(C)n1	57*	-2	-19	46	2	16
CC1C(=O)C(C)C(c2ccccc2F)NC1c1ccccc1F (centres undefined)	.	-2	-4	.	.	.
O=C(COc1ccccc1)NNc1c2ccccc2nc2ccccc12	58*	5	.	81*	1	-1
O=C(O)CCC(=O)N1CCN(c2nc(-c3ccccc3)c3ccccc3n2)CC1	.	12	-6	.	.	.
O=C(O)C[C@@H]1C(=O)O[C@@H]2C(COC(=O)c3cc(O)c(O)c(O)c3)O[C@@H](OC(=O)c3cc(O)c(O)c(O)c3)[C@@H](OC(=O)c3cc(O)c(O)c4c3[C@H]1[C@H](O)C(=O)O4)[C@H]2OC(=O)c1cc(O)c(O)c(O)c1 (some centres undefined)	51*	.	.	4	102*	49*
Cc1nc(N)sc1-c1csc(NCc2ccccc2)n1	5	2	.	-1	0	.
Cc1[nH]c2ccccc2c1C1=NNC(=Nc2ccc(F)cc2)SC1	53*	.	-19	47	1	-2
CN1c2ccsc2C(O)=C(C(=S)Nc2ccc(F)c(Cl)c2)S1(=O)=O	85*	124*	-5	.	4	-14
